Test results published in ChEMBL document CHEMBL3045403, “chemical composition, plant genetic differences, antimicrobial and antifungal activity investigation of the essential oil of Rosmarinus officinalis L” (J Agric Food Chem, 2004).
Activity calls are given as the source filed them. The calls are words filed in the database; no cut-off is given here.

Legend:
[1] = system: Fusarium graminearum; assay: Induction of growth of Fusarium graminearum after 4 to 12 days; type: organism-based; conditions: in vivo
Summary of the method: (§1)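 Mycelial fragments (6 mm diameter, from 10-day cultures) were seeded on PDA in Petri dishes. Essential oil was added at 450 and 900 µL/mL, and plates were sealed and incubated in the dark at 22 °C. Controls received distilled water instead of oil. Mean diametric colony growth was read at 4, 8 and 12 days. Inhibition % = 100(C − T)/C, where C is the control diameter and T the oil-treated diameter.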

[2] = system: Candida albicans; assay: Antimicrobial activity against Candida albicans ATCC 14053 assessed as growth inhibition after 24 hr by broth microdilution method; type: functional
Summary of the method: (§2)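 Broth microdilution. Oils prepared as […] in DMSO and diluted in the plates to 3.5–900 µL/mL. Inoculum 5×10^5 cfu/mL, checked by plating on PDA. Incubated aerobically for 24 h at 37 °C (C. albicans at 30 °C). MIC taken as the first well, in ascending order, with no pellet or turbidity. MBC (99.9% kill) from 25 µL subcultured on PDA overnight at 37 °C. Three repeats.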

[3] = system: Pseudomonas aeruginosa; assay: Antimicrobial activity against Pseudomonas aeruginosa ATCC 9027 assessed as growth inhibition after 24 hr by broth microdilution method; type: functional; summary of the method: as §2
[4] = system: Escherichia coli; assay: Antimicrobial activity against Escherichia coli ATCC 8739 assessed as growth inhibition after 24 hr by broth microdilution method; type: functional; summary of the method: as §2
[5] = system: Staphylococcus epidermidis; assay: Antimicrobial activity against Staphylococcus epidermidis ATCC 12228 assessed as growth inhibition after 24 hr by broth microdilution method; type: functional; summary of the method: as §2
[6] = system: Staphylococcus aureus; assay: Antimicrobial activity against Staphylococcus aureus ATCC 6538 assessed as growth inhibition after 24 hr by broth microdilution method; type: functional; summary of the method: as §2
[7] = system: Rhizoctonia solani; assay: Antifungal activity against Rhizoctonia solani assessed as mycelial growth inhibition after 4 to 12 days; type: functional, organism-based
Summary of the method: (§3)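 Mycelial plugs (6 mm, 10-day-old cultures) inoculated on PDA in Petri dishes; essential oil added at 450 and 900 µL/mL; dishes sealed with Parafilm and held in the dark at 22 °C. Control: PDA plus distilled water. Mean colony diameter measured at 4, 8 and 12 days; inhibition I = 100(C − T)/C. Plates without growth were transferred to plain PDA for 48 h to tell fungistatic from fungicidal.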

[8] = system: Fusarium culmorum; assay: Antifungal activity against Fusarium culmorum assessed as mycelial growth inhibition after 4 to 12 days; type: functional, organism-based; summary of the method: as §3
[9] = system: Fusarium graminearum; assay: Antifungal activity against Fusarium graminearum assessed as mycelial growth inhibition after 4 to 12 days; type: functional, organism-based; summary of the method: as §1
[10] = system: Fusarium oxysporum f. sp. lycopersici; assay: Antifungal activity against Fusarium oxysporum f. sp. lycopersici assessed as mycelial growth inhibition after 4 to 12 days; type: functional, organism-based; summary of the method: as §3
[11] = system: Botrytis cinerea; assay: Antifungal activity against Botryotinia fuckeliana assessed as mycelial growth inhibition after 4 to 12 days; type: functional, organism-based; summary of the method: as §3

SMILES | Activity [1] | MIC [2] [uL/ml] | MIC [3] [uL/ml] | MIC [4] [uL/ml] | MIC [5] [uL/ml] | MIC [6] [uL/ml] | growth inhibition (GI) [7] | growth inhibition (GI) [8] | growth inhibition (GI) [9] | growth inhibition (GI) [10] | growth inhibition (GI) [11]
C=C1[C@@H]2CC[C@@H](C2)C1(C)C [(-)-CAMPHENE] | Toxic | >900 | >900 | >900 | >900 | >900 | inactive | inactive | inactive | inactive | inactive
CC1=CC(=O)[C@@H]2C[C@H]1C2(C)C [VERBENONE] | Toxic | >900 | >900 | >900 | >900 | >900 | inactive | inactive | inactive | inactive | inactive
CC1(C)C2CCC1(C)C(O)C2 (stereo not given) [BORNEOL] | Toxic | >900 | >900 | >900 | >900 | >900 | inactive | inactive | inactive | inactive | inactive
CC1=CCC2CC1C2(C)C (stereo not drawn) [ALPHA-PINENE] | Toxic | >900 | >900 | >900 | >900 | >900 | inactive | inactive | inactive | inactive | inactive
CC12CCC(CC1=O)C2(C)C (stereo not given) [CAMPHOR] | Toxic | >900 | >900 | >900 | >900 | >900 | inactive | inactive | inactive | inactive | inactive
